Reference: ChEMBL document CHEMBL1133084, “Synthesis of novel 3,7-substituted-2-(3',4'-dihydroxyphenyl)flavones with improved antioxidant activity” (J Med Chem, 2000)

Assays:
[1] = Antioxidant activity was determined using trolox equivalent antioxidant capacity assay.; type: functional
Outline: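 ABTS (1.23 mg/mL) and ABAP (3.96 mg/mL) in 50 mM phosphate buffer pH 7.4 heated 70 °C for 20 min to generate ABTS radical. Test compound (stock in N2-purged DMSO:water 1:1; final DMSO ≤0.25%) incubated with ABTS•+ solution 5 min at 37 °C. Absorbance read at 734 nm. Trolox calibration 0–20 μM; TEAC = mM trolox equivalent to 1 mM compound.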

Rattus norvegicus = species: Rattus norvegicus; assay: Inhibitory effect on the oxidative degradation of membrane lipids (lipid peroxidation assay) in microsomes of rat.; type: functional
Outline: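 Liver microsomes from male Wistar rats (200–220 g), washed in 50 mM Tris-HCl pH 7.4 and heat-inactivated at 100 °C ≥2 min, then diluted to 1.5 mg/mL. Peroxidation started with 10 μM FeSO4; final DMSO ≤2.5%. TBA-reactive substances sampled at 0–60 min and absorbance read at 535-600 nm after heating. IC50 interpolated from % inhibition at several concentrations; mean ± SEM, n = 3-5.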

Row | SMILES | IC50 (Rattus norvegicus) | Activity [1]
1 | O=c1c(OCCO)c(-c2ccc(O)c(O)c2)oc2ccccc12 | 600 nM | 4.4 mM
2 | CN(C)CCCOc1c(-c2ccc(O)c(O)c2)oc2ccccc2c1=O | 1000 nM | 3.4 mM
3 | C[N+](C)(C)CCCCCCCCOc1c(-c2ccc(O)c(O)c2)oc2ccccc2c1=O | 1000 nM | 3.3 mM
4 | COc1ccc2c(=O)cc(-c3ccc(O)c(O)c3)oc2c1 | 2500 nM | 3.3 mM
5 | O=c1cc(-c2ccc(O)c(O)c2)oc2cc(OCCO)ccc12 | 16400 nM | 4.3 mM
6 | O=c1cc(-c2ccc(O)c(O)c2)oc2cc(O)ccc12 | 11000 nM | 4.3 mM
7 | O=C(O)COc1c(-c2ccc(O)c(O)c2)oc2ccccc2c1=O | 6500 nM | 7.6 mM
8 | C[N+](C)(C)CCCCCCOc1c(-c2ccc(O)c(O)c2)oc2ccccc2c1=O | 1400 nM | 4.3 mM
9 | O=c1c(OCCO)c(-c2ccc(O)c(O)c2)oc2cc(O)ccc12 | 21700 nM | 3.4 mM

Continued by falling IC50 (Rattus norvegicus), values first:

Row | IC50 (Rattus norvegicus) | SMILES | Activity [1]
10 | 37300 nM | C[N+](C)(C)CCCOc1ccc2c(=O)cc(-c3ccc(O)c(O)c3)oc2c1 | 1.9 mM
11 | 13800 nM | O=c1c(O)c(-c2ccc(O)c(O)c2)oc2cc(OCCO)ccc12 | 4.9 mM
12 | 8100 nM | CN(C)CCCOc1ccc2c(=O)cc(-c3ccc(O)c(O)c3)oc2c1 | 2.9 mM
13 | 3800 nM | C[N+](C)(C)CCCOc1c(-c2ccc(O)c(O)c2)oc2cc(O)ccc2c1=O | 5.1 mM
14 | 1800 nM | O=c1c(O)c(-c2ccc(O)c(O)c2)oc2ccccc12 | 4.5 mM
15 | 1600 nM | COc1c(-c2ccc(O)c(O)c2)oc2cc(O)ccc2c1=O | 5.9 mM
16 | 1300 nM | COc1c(-c2ccc(O)c(O)c2)oc2ccccc2c1=O | 4.4 mM
17 | 1200 nM | C[N+](C)(C)CCCOc1c(-c2ccc(O)c(O)c2)oc2ccccc2c1=O | 4.2 mM
18 | 200 nM | O=c1c(O)c(-c2ccc(O)c(O)c2)oc2cc(O)ccc12 [FISETIN] | 5.6 mM
